Laboratory results: ChEMBL document CHEMBL1649231, “In vitro activities of panduratin A against clinical Staphylococcus strains” (2009)
Values after ≈ are worked out from the molar mass of the structure shown.

Columns and labels:
Format in all cases: functional
[1] = tested on: Staphylococcus aureus; test: Antimicrobial activity against methicillin-resistant Staphylococcus aureus after 24 hrs by broth microdilution method
In short: (§1)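 Clinical isolates came from blood, body fluids, genital secretions, pus or sputum, identified conventionally or by Vitek. MICs were run by CLSI M7-A6 broth microdilution in Mueller-Hinton broth with 5 × 10^5 CFU/ml inoculum. Agents were twofold serially diluted, starting from 10% DMSO. Drug-free and uninoculated controls were included. Plates were incubated aerobically at 37°C for 24 h; MIC is the lowest concentration giving no visible growth.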

[2] = tested on: Staphylococcus aureus; test: Antimicrobial activity against methicillin-susceptible Staphylococcus aureus after 24 hrs by broth microdilution method; in short: as §1
[3] = tested on: Staphylococcus simulans; test: Antimicrobial activity against methicillin-resistant coagulase-negative Staphylococcus simulans after 24 hrs by broth microdilution method; in short: as §1
[4] = tested on: Staphylococcus haemolyticus; test: Bactericidal activity against methicillin-resistant coagulase-negative Staphylococcus haemolyticus after 24 hrs by plate counting method; conditions: Staphylococcus haemolyticus, 24 h
[5] = tested on: Staphylococcus haemolyticus; test: Antimicrobial activity against methicillin-resistant coagulase-negative Staphylococcus haemolyticus assessed as susceptible isolates after 24 hrs by broth microdilution method
[6] = tested on: Staphylococcus haemolyticus; test: Antimicrobial activity against methicillin-resistant coagulase-negative Staphylococcus haemolyticus after 24 hrs by broth microdilution method; in short: as §1
[7] = tested on: Staphylococcus epidermidis; test: Bactericidal activity against methicillin-resistant coagulase-negative Staphylococcus epidermidis after 24 hrs by plate counting method; conditions: Staphylococcus epidermidis, 24 h
[8] = tested on: Staphylococcus epidermidis; test: Antimicrobial activity against methicillin-resistant coagulase-negative Staphylococcus epidermidis assessed as susceptible isolates after 24 hrs by broth microdilution method
[9] = tested on: Staphylococcus epidermidis; test: Antimicrobial activity against methicillin-resistant coagulase-negative Staphylococcus epidermidis after 24 hrs by broth microdilution method; in short: as §1
[10] = tested on: Staphylococcus hominis; test: Bactericidal activity against methicillin-resistant coagulase-negative Staphylococcus hominis after 24 hrs by plate counting method; conditions: Staphylococcus hominis, 24 h
[11] = tested on: Staphylococcus hominis; test: Antimicrobial activity against methicillin-resistant coagulase-negative Staphylococcus hominis assessed as susceptible isolates after 24 hrs by broth microdilution method
[12] = tested on: Staphylococcus aureus; test: Bactericidal activity against methicillin-susceptible Staphylococcus aureus after 24 hrs by plate counting method
In short: (§2)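 Clinical staphylococcal isolates from patient body fluids, blood, genital secretions, pus or sputum; species by conventional methods or Vitek. Twofold dilutions in Mueller-Hinton broth, inoculum 5 × 10^5 CFU/ml, 37°C aerobic 24 h (CLSI M7-A6 microdilution). About 100 μl from each well without visible growth spread on MHA; 37°C 24 h. MBC = lowest concentration giving no growth on agar.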

[13] = tested on: Staphylococcus hominis; test: Antimicrobial activity against methicillin-resistant coagulase-negative Staphylococcus hominis after 24 hrs by broth microdilution method; in short: as §1
[14] = tested on: Staphylococcus aureus; test: Bactericidal activity against methicillin-resistant Staphylococcus aureus after 24 hrs by plate counting method
[15] = tested on: Staphylococcus aureus; test: Antimicrobial activity against methicillin-susceptible Staphylococcus aureus assessed as susceptible isolates after 24 hrs by broth microdilution method
[16] = tested on: Staphylococcus aureus; test: Antimicrobial activity against methicillin-resistant Staphylococcus aureus assessed as susceptible isolates after 24 hrs by broth microdilution method
[17] = tested on: Staphylococcus simulans; test: Bactericidal activity against methicillin-resistant coagulase-negative Staphylococcus simulans after 24 hrs by plate counting method; conditions: Staphylococcus simulans, 24 h; in short: as §2
[18] = tested on: Mammaliicoccus sciuri; test: Antimicrobial activity against methicillin-resistant coagulase-negative Staphylococcus sciuri after 24 hrs by broth microdilution method; in short: as §1
[19] = tested on: Mammaliicoccus sciuri; test: Bactericidal activity against methicillin-resistant coagulase-negative Staphylococcus sciuri after 24 hrs by plate counting method; conditions: Mammaliicoccus sciuri, 24 h; in short: as §2
[20] = tested on: Staphylococcus hominis; test: Antimicrobial activity against methicillin-susceptible coagulase-negative Staphylococcus hominis after 24 hrs by broth microdilution method; in short: as §1
[21] = tested on: Staphylococcus hominis; test: Antimicrobial activity against methicillin-susceptible coagulase-negative Staphylococcus hominis assessed as susceptible isolates after 24 hrs by broth microdilution method
[22] = tested on: Staphylococcus hominis; test: Bactericidal activity against methicillin-susceptible coagulase-negative Staphylococcus hominis after 24 hrs by plate counting method; in short: as §2
[23] = tested on: Staphylococcus epidermidis; test: Antimicrobial activity against methicillin-susceptible coagulase-negative Staphylococcus epidermidis after 24 hrs by broth microdilution method; in short: as §1
[24] = tested on: Staphylococcus epidermidis; test: Antimicrobial activity against methicillin-susceptible coagulase-negative Staphylococcus epidermidis assessed as susceptible isolates after 24 hrs by broth microdilution method
[25] = tested on: Staphylococcus epidermidis; test: Bactericidal activity against methicillin-susceptible coagulase-negative Staphylococcus epidermidis after 24 hrs by plate counting method; in short: as §2
[26] = tested on: Staphylococcus haemolyticus; test: Antimicrobial activity against methicillin-susceptible coagulase-negative Staphylococcus haemolyticus after 24 hrs by broth microdilution method; in short: as §1
[27] = tested on: Staphylococcus haemolyticus; test: Antimicrobial activity against methicillin-susceptible coagulase-negative Staphylococcus haemolyticus assessed as susceptible isolates after 24 hrs by broth microdilution method
[28] = tested on: Staphylococcus haemolyticus; test: Bactericidal activity against methicillin-susceptible coagulase-negative Staphylococcus haemolyticus after 24 hrs by plate counting method; in short: as §2
[29] = tested on: Staphylococcus simulans; test: Antimicrobial activity against methicillin-susceptible coagulase-negative Staphylococcus simulans after 24 hrs by broth microdilution method; in short: as §1
[30] = tested on: Staphylococcus simulans; test: Antimicrobial activity against methicillin-susceptible coagulase-negative Staphylococcus simulans assessed as susceptible isolates after 24 hrs by broth microdilution method
In short: (§3)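 Clinical isolates from blood, body fluids, pus, sputum or genital secretions, identified conventionally or by Vitek, were tested alongside ATCC 29213 and ATCC 12228 controls. CLSI M7-A6 broth microdilution in Mueller-Hinton broth used twofold dilutions from a 10% DMSO solution and 5 × 10^5 CFU/ml inoculum. Drug-free and uninoculated wells served as controls; incubation was aerobic at 37°C for 24 h. MIC was the lowest concentration with no visible growth.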

[31] = tested on: Staphylococcus simulans; test: Bactericidal activity against methicillin-susceptible coagulase-negative Staphylococcus simulans after 24 hrs by plate counting method; in short: as §2
[32] = tested on: Mammaliicoccus sciuri; test: Antimicrobial activity against methicillin-susceptible coagulase-negative Staphylococcus sciuri after 24 hrs by broth microdilution method; in short: as §1
[33] = tested on: Mammaliicoccus sciuri; test: Antimicrobial activity against methicillin-susceptible coagulase-negative Staphylococcus sciuri assessed as susceptible isolates after 24 hrs by broth microdilution method; in short: as §3
[34] = tested on: Mammaliicoccus sciuri; test: Bactericidal activity against methicillin-susceptible coagulase-negative Staphylococcus sciuri after 24 hrs by plate counting method; in short: as §2

CC(=O)NC[C@H]1CN(c2ccc(N3CCOCC3)c(F)c2)C(=O)O1 [LINEZOLID]
MIC50 [1]: 1 µg/mL (≈ 2.96 µM)
MIC90 [1]: 2 µg/mL (≈ 5.93 µM)
MIC50 [2]: 1 µg/mL (≈ 2.96 µM)
MIC90 [2]: 4 µg/mL (≈ 11.9 µM)
MIC50 [3]: 0.25 µg/mL (≈ 0.741 µM)
MIC90 [3]: 2 µg/mL (≈ 5.93 µM)
MBC [4]: 0.5 µg/mL (≈ 1.48 µM)
Activity [5]: 100%
MIC50 [6]: 0.25 µg/mL (≈ 0.741 µM)
MIC90 [6]: 2 µg/mL (≈ 5.93 µM)
MBC [7]: 0.5 µg/mL (≈ 1.48 µM)
Activity [8]: 100%
MIC50 [9]: 0.25 µg/mL (≈ 0.741 µM)
MIC90 [9]: 2 µg/mL (≈ 5.93 µM)
MBC [10]: 0.5 µg/mL (≈ 1.48 µM)
Activity [11]: 100%
MBC50 [12]: 8 µg/mL (≈ 23.7 µM)
MBC90 [12]: 32 µg/mL (≈ 94.9 µM)
MBC ([12]; Staphylococcus aureus, 24 h): 2 µg/mL (≈ 5.93 µM)
MIC50 [13]: 0.25 µg/mL (≈ 0.741 µM)
MIC90 [13]: 2 µg/mL (≈ 5.93 µM)
MBC90 [14]: 16 µg/mL (≈ 47.4 µM)
MBC ([14]; Staphylococcus aureus, 24 h): 8 µg/mL (≈ 23.7 µM)
Activity [15]: 96%
Activity [16]: 100%
MBC [17]: 0.5 µg/mL (≈ 1.48 µM)
MIC50 [18]: 0.25 µg/mL (≈ 0.741 µM)
MIC90 [18]: 2 µg/mL (≈ 5.93 µM)
MBC [19]: 0.5 µg/mL (≈ 1.48 µM)
MIC50 [20]: 0.25 µg/mL (≈ 0.741 µM)
MIC90 [20]: 4 µg/mL (≈ 11.9 µM)
Activity [21]: 96%
MBC50 [22]: 2 µg/mL (≈ 5.93 µM)
MBC90 [22]: 4 µg/mL (≈ 11.9 µM)
MBC ([22]; Staphylococcus hominis, 24 h): 0.25 µg/mL (≈ 0.741 µM)
MIC50 [23]: 0.25 µg/mL (≈ 0.741 µM)
MIC90 [23]: 4 µg/mL (≈ 11.9 µM)
Activity [24]: 96%
MBC50 [25]: 2 µg/mL (≈ 5.93 µM)
MBC90 [25]: 4 µg/mL (≈ 11.9 µM)
MBC ([25]; Staphylococcus epidermidis, 24 h): 0.25 µg/mL (≈ 0.741 µM)
MIC50 [26]: 0.25 µg/mL (≈ 0.741 µM)
MIC90 [26]: 4 µg/mL (≈ 11.9 µM)
Activity [27]: 96%
MBC50 [28]: 2 µg/mL (≈ 5.93 µM)
MBC90 [28]: 4 µg/mL (≈ 11.9 µM)
MBC ([28]; Staphylococcus haemolyticus, 24 h): 0.25 µg/mL (≈ 0.741 µM)
MIC50 [29]: 0.25 µg/mL (≈ 0.741 µM)
MIC90 [29]: 4 µg/mL (≈ 11.9 µM)
Activity [30]: 96%
MBC50 [31]: 2 µg/mL (≈ 5.93 µM)
MBC90 [31]: 4 µg/mL (≈ 11.9 µM)
MBC ([31]; Staphylococcus simulans, 24 h): 0.25 µg/mL (≈ 0.741 µM)
MIC50 [32]: 0.25 µg/mL (≈ 0.741 µM)
MIC90 [32]: 4 µg/mL (≈ 11.9 µM)
Activity [33]: 96%
MBC50 [34]: 2 µg/mL (≈ 5.93 µM)
MBC90 [34]: 4 µg/mL (≈ 11.9 µM)
MBC ([34]; Mammaliicoccus sciuri, 24 h): 0.25 µg/mL (≈ 0.741 µM)
